Compound activity: PubChem, several laboratories
This is a sample that favours compounds with a hit; in the whole collection about 1.6% have one here.
PKA-R1A activ: activators of PKA-R1A holoenzyme, primary screen, biochemical, fluorescence polarization, Cy5-IP20, bovine R1A, mouse PKAc. PKA-R1A dissociation; scaled: DMSO 0%, 113 µM cGMP 100%. activation, % at 11.4 µM. hit rate 0.083% among 340,000. AID 504707, 2011;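 active = percent activation above the mean of all tested compounds plus 3 SD, cut at about 19% in these data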;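 also: higher means more PKAc released from R1A so a rise in polarization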
NR1D1 modulator: modulators of Rev-erb alpha DNA binding, primary screen, biochemical, FITC-DNA, fluorescence polarization, uHTS. hit rate 0.79% among 370,000. Nuclear receptor subfamily 1 group D member 1 (Homo sapiens), P20393. activity, % at 10 µM. Rev-erbα–FITC-DNA binding, 90 min;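 active = activity above about 14%, limit read from the data; passing the limit was not always enough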
NR2E3 ag-1: inhibitors of NR2E3-RetCOR corepressor binding, primary screen, NR2E3 agonist project, biochemical, TR-FRET, GST-NR2E3, biotin-RetCOR; Photoreceptor-specific nuclear receptor (Homo sapiens), Q9Y5X4; 1536-well; inhibition of corepressor binding, % at 4.78 µM; hit rate 0.12% among 320,000;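 active = percent inhibition above the cutoff of mean plus 3 SD of all tested compounds, set per screening campaign, cut at about 20% in these data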
Target sequence (Q9Y5X4 whole entry, looked up): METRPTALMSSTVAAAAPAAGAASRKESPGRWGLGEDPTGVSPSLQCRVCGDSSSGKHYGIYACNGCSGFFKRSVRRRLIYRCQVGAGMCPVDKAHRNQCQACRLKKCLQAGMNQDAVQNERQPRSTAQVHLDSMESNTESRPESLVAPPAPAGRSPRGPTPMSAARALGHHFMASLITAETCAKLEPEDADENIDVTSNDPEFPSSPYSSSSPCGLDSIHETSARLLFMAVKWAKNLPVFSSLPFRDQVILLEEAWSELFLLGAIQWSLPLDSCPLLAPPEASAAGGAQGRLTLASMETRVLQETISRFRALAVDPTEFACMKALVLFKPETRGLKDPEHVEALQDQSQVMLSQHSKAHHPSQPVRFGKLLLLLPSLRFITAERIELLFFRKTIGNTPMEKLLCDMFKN
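system = GST-tagged NR2E3 plus biotinylated RetCOR corepressor | input = 1.35 nM GST-NR2E3 | also added = 7 nM biotin-RetCOR | schedule = 5 h incubation at 4 °C | measured by = TR-FRET with europium anti-GST and streptavidin-D2, 340 nm excitation | read-out = percent loss of FRET ratio relative to control wells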
PKA-R2B act: activators of PKA-R2B holoenzyme, primary screen, biochemical, fluorescence polarization, Cy5-IP20, human; cAMP-dependent protein kinase catalytic subunit beta (Homo sapiens) + cAMP-dependent …; PKA-R2B holoenzyme dissociation; R2B truncated from residue 108, S112A mutant; 0% DMSO only, 100% 113 µM cGMP; activation, % at 11.4 µM; hit rate 0.079% among 340,000;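 active = activation above a cutoff set at the mean over all compounds plus 3 SD, cut at about 18% in these data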;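 also: higher means more holoenzyme dissociation and a rise in polarization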
PG9 binder: binders of HIV-1 gp120 antibody PG9, primary screen, biochemical, TR-FRET; AID 624416, 2012; inhibition, % at 6.7 µM; HIV-1 gp120 / PG9 antibody interaction; TR-FRET gp120-PG9 antibody binding; hit rate 0.43% among 360,000; in the data active = inhibition above about 8.5%
NR2E3 ag-2: NR2E3 agonists in two-hybrid cells, primary screen, cell-based, luminescence, CHO-S, Gal4-NCOR/VP16-NR2E3; Photoreceptor-specific nuclear receptor (Homo sapiens), Q9Y5X4; luciferase; inhibition of corepressor binding, % at 3.98 µM; hit rate 0.35% among 360,000;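 active = inhibition above the mean of all tested compounds plus 3 SD, cut at about 70% in these data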;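 also: higher means lower luciferase signal from less NR2E3 corepressor binding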
NR2E3 ag confirm: NR2E3 agonist confirmation in cells, cell-based, luminescence, CHO-S two-hybrid | shares compounds with NR2E3 ag-2 | CHO-S mammalian two-hybrid NR2E3-NCOR, luciferase luminescence | inhibition, % at 3.98 µM | hit rate 51% among 2,300 | AID 624378, 2012;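 active = average inhibition above a cutoff equal to the mean inhibition of all tested compounds plus one SD, cut at about 70% in these data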
VP16 counter: GAL4-VP16 reporter modulators, confirmation, counter-screen for NR2E3 agonist project, cell-based, luminescence, CHO-S, high throughput. shares compounds with NR2E3 ag-2. CHO-S GAL4-VP16 luciferase reporter. inhibition, % at 3.98 µM. hit rate 29% among 2,300. AID 624379, 2012;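 active = mean inhibition above a cutoff equal to the average over all tested compounds plus one standard deviation, cut at about 70% in these data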;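 also: luciferase from a UAS reporter driven by GAL4-VP16 transactivation; higher means less reporter light so more repression of VP16 activity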
Of the large screens only hits and unclear results are named; the others gave an inactive call (follow-up assays come after a bar, where shown).

CC(=O)OC[C@]12CC[C@H]3[C@@](C)(CC[C@H]4C(C)(C)CCC[C@]34C)[C@@H]1CC(C1=CC(=O)OC1O)O2 (some centres not stated)	NR2E3 ag-2 102 (no result: PKA-R1A activ, NR2E3 ag-1, PKA-R2B act) | NR2E3 ag confirm 100 | VP16 counter 100
COC(=O)c1cc(-c2cccc3c2sc2ccccc23)c(=O)n2c1CCC2	none (no result: PKA-R1A activ, NR2E3 ag-1, PKA-R2B act, PG9 binder, NR2E3 ag-2)
O=C(NNc1c([N+](=O)[O-])cc(C(F)(F)F)cc1[N+](=O)[O-])c1ccco1	none | NR2E3 ag confirm inactive | VP16 counter inactive
COC(=O)[C@]12C[C@H](CC(=O)NCc3ccc(C)o3)C(=O)N(CCc3ccc(OC)c(OC)c3)C1=C[C@H](C(C)C)O[C@@H]2C1CC1	none (no result: PKA-R1A activ, NR2E3 ag-1, PKA-R2B act, PG9 binder, NR2E3 ag-2)
COc1ccc(C)cc1NC(=O)CSc1nc2scc(C)c2c(=O)[nH]1	NR2E3 ag-2 84 | NR2E3 ag confirm inactive | VP16 counter inactive
CCCSc1nc2c([nH]1)c(=O)n(C)c(=S)n2C	none (no result: NR2E3 ag-1)
COc1ccc(/C(O)=C2/C(=O)C(=O)N(c3ccccn3)C2c2ccc(F)cc2)cc1 (configuration not stated)	none (no result: NR2E3 ag-1)
COCCCC1CCN(C(=O)c2cc(COc3ccc(C)nc3)on2)CC1	none | NR2E3 ag confirm inactive | VP16 counter inactive
CCCC(C)Sc1nc2c([nH]1)c(=S)n(C)c(=O)n2C (configuration not stated)	NR2E3 ag-2 82.5 (no result: NR2E3 ag-1) | NR2E3 ag confirm inactive | VP16 counter inactive
CCN(CC)S(=O)(=O)c1ccc(NC(=O)Nc2cccc(C(F)(F)F)c2)cc1	none | NR2E3 ag confirm 74.7 | VP16 counter inactive
O=C(CCn1nnc(-c2cccs2)n1)NCc1ccco1	none (no result: PKA-R1A activ, NR2E3 ag-1, PKA-R2B act, PG9 binder, NR2E3 ag-2)
Cc1csc2c(N3CCN(C(=O)Nc4ccc(OC(F)(F)F)cc4)CC3)ncnc12	none | NR2E3 ag confirm 90 | VP16 counter 71
COc1ccccc1N1CCN(C(=O)C2CCCN(S(=O)(=O)c3ccc4c(c3)oc(=O)n4C)C2)CC1 (configuration not stated)	NR2E3 ag-2 85 | NR2E3 ag confirm inactive | VP16 counter inactive
c1ccc(-c2nnc3sc(CN4CCc5ccccc54)cn23)cc1	none | NR2E3 ag confirm inactive | VP16 counter inactive
C[C@H]1CC2C([C@@H](O)C[C@@]3(C)C2CC[C@]3(O)C(=O)CO)[C@@]2(C)C=CC(=O)C=C12 (some centres not stated)	none (no result: PKA-R1A activ, NR2E3 ag-1, PKA-R2B act, PG9 binder, NR2E3 ag-2)
Cc1ccc(S(=O)(=O)c2nnn3c2nc(NC2CCN(Cc4ccccc4)CC2)c2ccccc23)cc1C	none (no result: NR1D1 modulator, PG9 binder)
Cc1ccc(CNS(=O)(=O)c2ccc(-c3cnc(C4CC4)o3)cc2)cc1	NR2E3 ag-2 70.5 | NR2E3 ag confirm inactive | VP16 counter inactive
CCCCOC(=O)c1ccc(NC(=O)CSC2=Nc3ccccc3C3CC=NN23)cc1 (configuration not stated)	none
CCN(C(=O)CSc1nnc(-c2cccnc2)n1Cc1ccco1)c1ccccc1C	none (no result: PKA-R1A activ, NR2E3 ag-1, PKA-R2B act, PG9 binder, NR2E3 ag-2)
O=C(Nc1ccc2c(c1)OCCO2)C(c1ccnc2ccccc12)N1CCN(c2ccc(C(F)(F)F)cn2)CC1 (configuration not stated)	none (no result: PKA-R1A activ, NR2E3 ag-1, PKA-R2B act) | NR2E3 ag confirm inactive | VP16 counter inactive
CN(CCCOC(=O)c1cc2ccccc2o1)C1CN(Cc2cn(Cc3ccccc3C(F)(F)F)nn2)S(=O)(=O)C1 (configuration not stated)	none (no result: PKA-R1A activ, NR2E3 ag-1, PKA-R2B act, PG9 binder, NR2E3 ag-2)
O=C1COc2ccc(C(=O)COC(=O)c3nc(Cl)ccc3Cl)cc2N1	none (no result: NR2E3 ag-1)
Cn1c(-c2ccccc2)c(C(=O)CCl)c2ccccc21	none (no result: NR2E3 ag-1) | NR2E3 ag confirm inactive | VP16 counter inactive
CCc1cc(-c2nnn(CCC3COCCO3)c2CC)ccc1-c1cn(Cc2ccccc2)nn1 (configuration not stated)	NR2E3 ag-2 76 (no result: NR2E3 ag-1) | NR2E3 ag confirm 76 | VP16 counter inactive
COCC(=O)N(C)[C@H]1C[C@H]2c3[nH]c4c(-c5ccc6c(c5)OCO6)cccc4c3CCN2C(=O)[C@H]1[C@H](C)O	none (no result: PKA-R1A activ, NR2E3 ag-1, PKA-R2B act, PG9 binder, NR2E3 ag-2)
CC(=O)Nc1ccc(C(=O)Nc2cccc(S(=O)(=O)N(C)c3ccccc3)c2)cc1	none
COc1cc2c(c(OC)c1OC)C1(CCCCC1)CC2NCC=C(C)C (configuration not stated)	none (no result: PKA-R1A activ, NR2E3 ag-1, PKA-R2B act, NR2E3 ag-2)
Cc1ccccc1NC1=C/C(=N\S(=O)(=O)c2cccs2)c2ccccc2C1=O	none | NR2E3 ag confirm 100 | VP16 counter 99
NC(=O)C1CSSCCC(=O)NC(CCCCN=C(N)N)C(=O)NCC(=O)NC(CC(=O)O)C(=O)NC(Cc2c[nH]c3ccccc23)C(=O)N2CCCC2C(=O)N1 (configuration not stated)	none (no result: PKA-R1A activ, NR2E3 ag-1, PKA-R2B act, PG9 binder, NR2E3 ag-2)
CCOC(=O)CSc1nc(C2CC2)cc(-c2ccc(F)cc2)c1C#N	none (no result: NR1D1 modulator)
O=C(NCCc1ccccc1F)c1ccc2c(c1)OCCO2	NR2E3 ag-2 72.2 | NR2E3 ag confirm inactive | VP16 counter inactive
COC1(OC)C(/C=C/c2ccc(C)cc2)C(C#N)(C#N)C1(OC)OC (configuration not stated)	NR2E3 ag-2 77 | NR2E3 ag confirm inactive | VP16 counter inactive
O=S(=O)(c1ccccc1)c1nc(-c2ccccc2)oc1N1CCCCC1	none
CC(=O)Nc1ccc(Nc2nc(-c3cc4ccccc4oc3=O)cs2)cc1	none (no result: NR2E3 ag-1)
CCC(=O)N1CCc2cc(S(=O)(=O)CCC(=O)N3CCN(c4ccc(Cl)cc4)CC3)ccc21	none | NR2E3 ag confirm inactive | VP16 counter inactive
COC(=O)C1CN(Cc2ccc(Cl)cc2)CCS(=O)(=O)N1Cc1cn(Cc2ccccc2)nn1 (configuration not stated)	none (no result: PKA-R1A activ, NR2E3 ag-1, PKA-R2B act, PG9 binder, NR2E3 ag-2)
O=C(NCc1cccnc1)/C(=C/c1ccc(-c2ccc(Cl)cc2)o1)S(=O)(=O)c1ccccc1	NR2E3 ag-2 90 | NR2E3 ag confirm inactive | VP16 counter inactive
Cc1ccc(C2/C(=C(/O)c3cnn(-c4ccccc4)c3C)C(=O)C(=O)N2CCCN2CCOCC2)o1 (configuration not stated)	none (no result: PKA-R1A activ, NR1D1 modulator, PKA-R2B act, PG9 binder, NR2E3 ag-2)
Nc1ncnc2c(C3OC(CO)C(O)C3O)c[nH]c12 (configuration not stated)	NR2E3 ag-2 102.9 (no result: NR2E3 ag-1) | NR2E3 ag confirm 100.6 | VP16 counter 99.4
CC1(C)Cc2c(sc3[nH]c(=S)n(Cc4ccccc4)c(=O)c23)CO1	none (no result: NR1D1 modulator)
